Laboratory results: ChEMBL document CHEMBL3608301, “Phenolic Compounds from Atriplex littoralis and Their Radiation-Mitigating Activity” (J Nat Prod, 2015)

Tests used:
[1] = system: PBL; assay: Toxicity in 2-Gy gamma irradiated human PBL assessed as cytokinesis-block proliferation index at 1.8 uM treated for 2 to 19 hrs followed by compound washout measured after 72 hrs (reference value: 1.6 +/- 0.1); type: cell-based
[2] = system: PBL; assay: Radioprotective activity in 2-Gy gamma irradiated human PBL assessed as frequency of micronuclei at 1.8 uM treated for 2 to 19 hrs followed by compound washout measured after 72 hrs by cytochalasin-B-blocked micronucleus assay relative to control; type: functional
In short: (§1)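 Venous blood from five healthy male volunteers was γ-irradiated at 2 Gy (0.45 Gy/min) at room temperature and cultured. Compounds (0.8−7.4 μM final) were added 2 to 19 h after irradiation, at 37 °C. Cultures were then rinsed and moved to fresh RPMI 1640 for 72 h. Cytokinesis-block micronucleus assay: ≥1000 binucleated cells scored per sample (Countryman–Heddle criteria). Controls were non-treated irradiated cultures; one-way ANOVA with Tukey test.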

[3] = system: PBL; assay: Radioprotective activity in 2-Gy gamma irradiated human PBL assessed as frequency of micronuclei at 7 uM treated for 2 to 19 hrs followed by compound washout measured after 72 hrs by cytochalasin-B-blocked micronucleus assay relative to control; type: functional; in short: as §1
[4] = system: PBL; assay: Radioprotective activity in 2-Gy gamma irradiated human PBL assessed as incidence of micronuclei in binucleated cells at 3.5 uM treated for 2 to 19 hrs followed by compound washout measured after 72 hrs by cytochalasin-B-blocked micronucleus assay (reference value: 1.2 +/- 0.03); type: functional; in short: as §1
[5] = system: PBL; assay: Radioprotective activity in 2-Gy gamma irradiated human PBL assessed as binucleated cells with micronuclei at 3.5 uM treated for 2 to 19 hrs followed by compound washout measured after 72 hrs by cytochalasin-B-blocked micronucleus assay (reference value: 15.5 +/- 0.6%); type: functional; in short: as §1
[6] = system: PBL; assay: Radioprotective activity in 2-Gy gamma irradiated human PBL assessed as incidence of micronuclei in 1000 binucleated cells at 7 uM treated for 2 to 19 hrs followed by compound washout measured after 72 hrs by cytochalasin-B-blocked micronucleus assay (reference value: 183 +/- 9.6); type: functional; in short: as §1
[7] = system: PBL; assay: Radioprotective activity in 2-Gy gamma irradiated human PBL assessed as binucleated cells with micronuclei at 7 uM treated for 2 to 19 hrs followed by compound washout measured after 72 hrs by cytochalasin-B-blocked micronucleus assay (reference value: 15.5 +/- 0.6%); type: functional; in short: as §1
[8] = system: PBL; assay: Toxicity in 2-Gy gamma irradiated human PBL assessed as cytokinesis-block proliferation index at 7 uM treated for 2 to 19 hrs followed by compound washout measured after 72 hrs (reference value: 1.6 +/- 0.1); type: cell-based
[9] = system: PBL; assay: Radioprotective activity in 2-Gy gamma irradiated human PBL assessed as incidence of micronuclei in binucleated cells at 7 uM treated for 2 to 19 hrs followed by compound washout measured after 72 hrs by cytochalasin-B-blocked micronucleus assay (reference value: 1.2 +/- 0.03); type: functional; in short: as §1
[10] = system: PBL; assay: Radioprotective activity in 2-Gy gamma irradiated human PBL assessed as incidence of micronuclei in 1000 binucleated cells at 3.5 uM treated for 2 to 19 hrs followed by compound washout measured after 72 hrs by cytochalasin-B-blocked micronucleus assay (reference value: 183 +/- 9.6); type: functional; in short: as §1
[11] = system: PBL; assay: Radioprotective activity in 2-Gy gamma irradiated human PBL assessed as incidence of micronuclei in 1000 binucleated cells at 1.8 uM treated for 2 to 19 hrs followed by compound washout measured after 72 hrs by cytochalasin-B-blocked micronucleus assay (reference value: 183 +/- 9.6); type: functional; in short: as §1
[12] = system: PBL; assay: Radioprotective activity in 2-Gy gamma irradiated human PBL assessed as binucleated cells with micronuclei at 1.8 uM treated for 2 to 19 hrs followed by compound washout measured after 72 hrs by cytochalasin-B-blocked micronucleus assay (reference value: 15.5 +/- 0.6%); type: functional; in short: as §1
[13] = system: PBL; assay: Radioprotective activity in 2-Gy gamma irradiated human PBL assessed as frequency of micronuclei at 3.5 uM treated for 2 to 19 hrs followed by compound washout measured after 72 hrs by cytochalasin-B-blocked micronucleus assay relative to control; type: functional; in short: as §1
[14] = system: PBL; assay: Radioprotective activity in 2-Gy gamma irradiated human PBL assessed as incidence of micronuclei in binucleated cells at 1.8 uM treated for 2 to 19 hrs followed by compound washout measured after 72 hrs by cytochalasin-B-blocked micronucleus assay (reference value: 1.2 +/- 0.03); type: functional; in short: as §1
[15] = system: PBL; assay: Toxicity in 2-Gy gamma irradiated human PBL assessed as cytokinesis-block proliferation index at 3.5 uM treated for 2 to 19 hrs followed by compound washout measured after 72 hrs (reference value: 1.6 +/- 0.1); type: cell-based
[16] = system: PBL; assay: Radioprotective activity in 2-Gy gamma irradiated human PBL assessed as frequency of micronuclei at 3.7 uM treated for 2 to 19 hrs followed by compound washout measured after 72 hrs by cytochalasin-B-blocked micronucleus assay relative to control; type: functional; in short: as §1
[17] = system: PBL; assay: Radioprotective activity in 2-Gy gamma irradiated human PBL assessed as frequency of micronuclei at 7.4 uM treated for 2 to 19 hrs followed by compound washout measured after 72 hrs by cytochalasin-B-blocked micronucleus assay relative to control; type: functional; in short: as §1
[18] = system: PBL; assay: Radioprotective activity in 2-Gy gamma irradiated human PBL assessed as incidence of micronuclei in binucleated cells at 3.7 uM treated for 2 to 19 hrs followed by compound washout measured after 72 hrs by cytochalasin-B-blocked micronucleus assay (reference value: 1.2 +/- 0.03); type: functional; in short: as §1
[19] = system: PBL; assay: Toxicity in 2-Gy gamma irradiated human PBL assessed as cytokinesis-block proliferation index at 7.4 uM treated for 2 to 19 hrs followed by compound washout measured after 72 hrs (reference value: 1.6 +/- 0.1); type: cell-based
[20] = system: PBL; assay: Radioprotective activity in 2-Gy gamma irradiated human PBL assessed as binucleated cells with micronuclei at 7.4 uM treated for 2 to 19 hrs followed by compound washout measured after 72 hrs by cytochalasin-B-blocked micronucleus assay (reference value: 15.5 +/- 0.6%); type: functional; in short: as §1
[21] = system: PBL; assay: Radioprotective activity in 2-Gy gamma irradiated human PBL assessed as incidence of micronuclei in 1000 binucleated cells at 7.4 uM treated for 2 to 19 hrs followed by compound washout measured after 72 hrs by cytochalasin-B-blocked micronucleus assay (reference value: 183 +/- 9.6); type: functional
In short: (§2)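 Venous blood from five healthy male volunteers was gamma-irradiated at 2 Gy (0.45 Gy/min) at room temperature, then cultured. Compounds (0.8–7.4 μM final) were added after irradiation for 19 h at 37 °C. Cells were rinsed and moved to fresh RPMI 1640 for 72 h. At least 1000 binucleated cells per sample were scored for micronuclei and CBPI calculated. Analysis used one-way ANOVA with Tukey test.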

[22] = system: PBL; assay: Radioprotective activity in 2-Gy gamma irradiated human PBL assessed as incidence of micronuclei in binucleated cells at 7.4 uM treated for 2 to 19 hrs followed by compound washout measured after 72 hrs by cytochalasin-B-blocked micronucleus assay (reference value: 1.2 +/- 0.03); type: functional; in short: as §1
[23] = system: PBL; assay: Toxicity in 2-Gy gamma irradiated human PBL assessed as cytokinesis-block proliferation index at 3.7 uM treated for 2 to 19 hrs followed by compound washout measured after 72 hrs (reference value: 1.6 +/- 0.1); type: cell-based
[24] = system: PBL; assay: Radioprotective activity in 2-Gy gamma irradiated human PBL assessed as binucleated cells with micronuclei at 3.7 uM treated for 2 to 19 hrs followed by compound washout measured after 72 hrs by cytochalasin-B-blocked micronucleus assay (reference value: 15.5 +/- 0.6%); type: functional; in short: as §1
[25] = system: PBL; assay: Radioprotective activity in 2-Gy gamma irradiated human PBL assessed as incidence of micronuclei in 1000 binucleated cells at 3.7 uM treated for 2 to 19 hrs followed by compound washout measured after 72 hrs by cytochalasin-B-blocked micronucleus assay (reference value: 183 +/- 9.6); type: functional; in short: as §2

`OC[C@H]1O[C@@H](OCc2ccc(O)cc2)[C@H](O)[C@@H](O)[C@@H]1O` gave an Activity [1] of 1.7, an Activity [2] of 85.5% and an Activity [3] of 87%. It also gave an Activity [4] of 1.2, an Activity [5] of 13.1% and an Activity [6] of 159.2. It also gave an Activity [7] of 13.6%, an Activity [8] of 1.7 and an Activity [9] of 1.2. For the same compound, the Activity [10] was 155.7, the Activity [11] was 156.4 and the Activity [12] was 13.1%. For the same compound, the Activity [13] was 85.1%, the Activity [14] was 1.2 and the Activity [15] was 1.8.

With `OC[C@H]1O[C@@H](Oc2ccc(O)cc2)[C@H](O)[C@@H](O)[C@@H]1O` [ARBUTIN] the Activity [16] was 103.4%, the Activity [1] was 1.7 and the Activity [2] was 104.5%. The Activity [17] was 107.8%, the Activity [18] was 1.3 and the Activity [19] was 1.6. It also gave an Activity [20] of 15.8%, an Activity [21] of 197.2 and an Activity [22] of 1.2. It also gave an Activity [23] of 1.8, an Activity [24] of 15% and an Activity [11] of 191.2. It also gave an Activity [12] of 15.1%, an Activity [25] of 189.3 and an Activity [14] of 1.3.
